What was measured:
Hepatitis C virus [1] = assay: Antiviral activity against HCV infected in human clone A cells; type: functional, Hepacivirus hominis
In short: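 Clone A replicon cells seeded at 1500 cells/well. Compounds serially diluted in G418-free culture medium and added, then incubated 4 days at 37 °C in 5% CO2. HCV RNA quantified by real-time RT-PCR as ΔCt relative to the mean no-drug control.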

Hepatitis C virus [2] = assay: Antiviral activity against HCV infected in human clone A cells assessed as inhibition of cellular rRNA replication at 50 uM; type: functional, Hepacivirus hominis
[3] = Half life in human liver S9 fraction at 100 uM; type: ADME, subcellular
In short: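 Compound at 100 μM in 50 mM K2HPO4 pH 7.4 with 5 mM MgCl2. Started with 4 mg/mL human liver S9 at 37 °C. Samples at 0–24 h quenched with acetonitrile. Parent remaining measured by LC/MS/MS peak area relative to 0 h, and half-life calculated.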

[4] = Half life in simulated intestinal fluid of pH 7.5 at 50 ug/mL; type: physicochemical
In short: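 Compound at 50 μg/mL in simulated gastric fluid (pH 1.2) or simulated intestinal fluid (pH 7.5), 37 °C, 20 h. Injected by reverse-phase HPLC every 2 h, peak area at 260 nm.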

Rattus norvegicus [5] = assay: Tmax in rat liver assessed as 2'-F-2'-C-Methyluridine-5''-TP level at 50 mg/kg, po; type: ADME, organism-based; set-up: dose 50 mg/kg, route oral; conditions: in vivo
In short: (§1)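 Rats given a single oral gavage dose of 50 mg/kg in 0.5% carboxymethylcellulose sodium, 5 mL/kg. Livers taken at 0.5, 1, 2, 4, 6 and 12 h after CO2 sacrifice and ice-cold saline perfusion, then snap-frozen. Homogenized in 3 volumes of cold 70% methanol with 20 mM EDTA/EGTA. Triphosphate measured by LC/MS/MS (ESI, MRM negative mode), noncompartmental analysis.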

Homo sapiens = organism: Homo sapiens; assay: Half life in human plasma at 100 uM
Rattus norvegicus [6] = assay: Cmax in rat liver assessed as 2'-F-2'-C-Methyluridine-5''-TP level at 50 mg/kg, po; type: ADME, organism-based; set-up: dose 50 mg/kg, route oral; conditions: in vivo; in short: as §1
[7] = Half life in simulated gastric fluid at pH 1.2 at 50 ug/mL; type: physicochemical
In short: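 Compound at 50 μg/mL in simulated gastric fluid (pH 1.2) or simulated intestinal fluid (pH 7.5), 37 °C, 20 h. Injected by reverse-phase HPLC every 2 h, peak area at 260 nm. Percent parent remaining relative to 0 h, giving half-life.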

Rattus norvegicus [8] = assay: AUC (0 to infinity) in rat liver assessed as 2'-F-2'-C-Methyluridine-5''-TP level at 50 mg/kg, po; type: ADME, organism-based; set-up: time infinity, dose 50 mg/kg, route oral; conditions: in vivo; in short: as §1
Rattus norvegicus [9] = assay: AUC (0 to t) in rat liver assessed as 2'-F-2'-C-Methyluridine-5''-TP level at 50 mg/kg, po; type: ADME, organism-based; set-up: dose 50 mg/kg, route oral; conditions: in vivo; in short: as §1

Compound	EC90 (Hepatitis C virus [1]; Hepatitis C virus)	inhibition at 50 µM (Hepatitis C virus [2])	also measured
COC(=O)[C@H](CCSC)NP(=O)(OC[C@H]1O[C@@H](n2ccc(=O)[nH]c2=O)[C@](C)(F)[C@@H]1O)Oc1ccccc1 (stereo partly drawn)	60100 nM	24.1%	–
C[C@H](NP(=O)(OC[C@H]1O[C@@H](n2ccc(=O)[nH]c2=O)[C@](C)(F)[C@@H]1O)Oc1ccccc1)C(=O)OC1CCCCC1 (stereo partly drawn)	250 nM	61%	half-life at 100 µM [3]: 1.4 h; half-life at 50 ug/mL [4]: > 20 h; Tmax (Rattus norvegicus [5]): 2 h; half-life at 100 µM (Homo sapiens): > 24 h; Cmax (Rattus norvegicus [6]): 557 ng/g; half-life at 50 ug/mL [7]: 17 h; AUC (Rattus norvegicus [8]): 8831 ng·h/g; AUC (Rattus norvegicus [9]): 6487 ng·h/g
COC(=O)[C@@H](NP(=O)(OC[C@H]1O[C@@H](n2ccc(=O)[nH]c2=O)[C@](C)(F)[C@@H]1O)Oc1ccccc1)C(C)C (stereo partly drawn)	> 50000 nM	0%	–
CCOP(=O)(N[C@@H](C)C(=O)OC)OC[C@H]1O[C@@H](n2ccc(=O)[nH]c2=O)[C@](C)(F)[C@@H]1O (stereo partly drawn)	> 50000 nM	16.8%	–
C[C@H](NP(=O)(OC[C@H]1O[C@@H](n2ccc(=O)[nH]c2=O)[C@](C)(F)[C@@H]1O)Oc1ccccc1)C(=O)OCCF (stereo partly drawn)	1720 nM	43.8%	–
C[C@H](NP(=O)(OC[C@H]1O[C@@H](n2ccc(=O)[nH]c2=O)[C@](C)(F)[C@@H]1O)Oc1ccccc1)C(=O)OCC(F)F (stereo partly drawn)	6800 nM	38.3%	–
COC(=O)[C@H](CC(C)C)NP(=O)(OC[C@H]1O[C@@H](n2ccc(=O)[nH]c2=O)[C@](C)(F)[C@@H]1O)Oc1ccccc1 (stereo partly drawn)	5400 nM	0%	–
COC(=O)[C@H](Cc1ccccc1)NP(=O)(OC[C@H]1O[C@@H](n2ccc(=O)[nH]c2=O)[C@](C)(F)[C@@H]1O)Oc1ccccc1 (stereo partly drawn)	57600 nM	20.6%	–
COC(=O)[C@H](C)NP(=O)(OC[C@H]1O[C@@H](n2ccc(=O)[nH]c2=O)[C@](C)(F)[C@@H]1O)Oc1ccc(Cl)c(Cl)c1 (stereo partly drawn)	450 nM	63.7%	–
CC(C)OC(=O)[C@H](C)NP(=O)(OC[C@H]1O[C@@H](n2ccc(=O)[nH]c2=O)[C@](C)(F)[C@@H]1O)Oc1ccc(F)cc1 (stereo partly drawn)	770 nM	0%	half-life at 100 µM [3]: 0.42 h; half-life at 50 ug/mL [4]: > 20 h; Tmax (Rattus norvegicus [5]): 6 h; half-life at 100 µM (Homo sapiens): > 24 h; Cmax (Rattus norvegicus [6]): 519 ng/g; half-life at 50 ug/mL [7]: > 20 h; AUC (Rattus norvegicus [8]): 7375 ng·h/g; AUC (Rattus norvegicus [9]): 6140 ng·h/g
C[C@H](NP(=O)(OC[C@H]1O[C@@H](n2ccc(=O)[nH]c2=O)[C@](C)(F)[C@@H]1O)Oc1ccc(Br)cc1)C(=O)OC1CCCCC1 (stereo partly drawn)	39 nM	91.5%	–
CC[C@H](NP(=O)(OC[C@H]1O[C@@H](n2ccc(=O)[nH]c2=O)[C@](C)(F)[C@@H]1O)Oc1ccccc1)C(=O)OC (stereo partly drawn)	1610 nM	0%	–
COC(=O)[C@H](C)NP(=O)(OC[C@H]1O[C@@H](n2ccc(=O)[nH]c2=O)[C@](C)(F)[C@@H]1O)Oc1ccc(Cl)cc1 (stereo partly drawn)	580 nM	62.8%	–
CCOC(=O)[C@H](C)NP(=O)(OC[C@H]1O[C@@H](n2ccc(=O)[nH]c2=O)[C@](C)(F)[C@@H]1O)Oc1ccc(F)cc1 (stereo partly drawn)	760 nM	55.3%	half-life at 100 µM [3]: 0.23 h; half-life at 50 ug/mL [4]: > 20 h; Tmax (Rattus norvegicus [5]): 4 h; half-life at 100 µM (Homo sapiens): > 8 h; Cmax (Rattus norvegicus [6]): 291 ng/g; half-life at 50 ug/mL [7]: 17 h; AUC (Rattus norvegicus [8]): 5423 ng·h/g; AUC (Rattus norvegicus [9]): 4191 ng·h/g
COC(=O)[C@H](Cc1c[nH]c2ccccc12)NP(=O)(OC[C@H]1O[C@@H](n2ccc(=O)[nH]c2=O)[C@](C)(F)[C@@H]1O)Oc1ccccc1 (stereo partly drawn)	15600 nM	68.4%	–
COC(=O)C1(NP(=O)(OC[C@H]2O[C@@H](n3ccc(=O)[nH]c3=O)[C@](C)(F)[C@@H]2O)Oc2ccc(F)cc2)CC1 (stereo partly drawn)	> 50000 nM	0%	–
CCOC(=O)[C@H](C)NP(=O)(OC[C@H]1O[C@@H](n2ccc(=O)[nH]c2=O)[C@](C)(F)[C@@H]1O)Oc1ccccc1 (stereo partly drawn)	980 nM	36.9%	–
CC(C)C(=O)OC[C@H]1O[C@@H](n2ccc(N)nc2=O)[C@](C)(F)[C@@H]1OC(=O)C(C)C [MERICITABINE]	3900 nM	0%	–

Compound	EC90 (Hepatitis C virus [1]; Hepatitis C virus)	inhibition at 50 µM (Hepatitis C virus [2])	also measured
COC(=O)[C@H](C)NP(=O)(OC[C@H]1O[C@@H](n2ccc(=O)[nH]c2=O)[C@](C)(F)[C@@H]1O)Oc1cccc2ccccc12 (stereo partly drawn)	90 nM	95.4%	–
CCOC(=O)[C@H](C)NP(=O)(OC[C@H]1O[C@@H](n2ccc(=O)[nH]c2=O)[C@](C)(F)[C@@H]1O)Oc1ccc(Cl)cc1 (stereo partly drawn)	390 nM	0%	–
CCC(C)OC(=O)[C@H](C)NP(=O)(OC[C@H]1O[C@@H](n2ccc(=O)[nH]c2=O)[C@](C)(F)[C@@H]1O)Oc1ccccc1 (stereo partly drawn)	60 nM	93.8%	–
C[C@H](NP(=O)(OC[C@H]1O[C@@H](n2ccc(=O)[nH]c2=O)[C@](C)(F)[C@@H]1O)Oc1ccccc1)C(=O)Oc1ccccc1 (stereo partly drawn)	18500 nM	0%	–
COC(=O)[C@H](C)NP(=O)(OC[C@H]1O[C@@H](n2ccc(=O)[nH]c2=O)[C@](C)(F)[C@@H]1O)Oc1ccc(F)cc1 (stereo partly drawn)	690 nM	16.8%	–
CCOC(=O)[C@H](C)NP(=O)(OC[C@H]1O[C@@H](n2ccc(=O)[nH]c2=O)[C@](C)(F)[C@@H]1O)Oc1ccc(Br)cc1 (stereo partly drawn)	360 nM	80.5%	–
COC(=O)[C@H](C)NP(=O)(OC[C@H]1O[C@@H](n2ccc(=O)[nH]c2=O)[C@](C)(F)[C@@H]1O)Oc1ccc(Br)cc1 (stereo partly drawn)	2110 nM	30.8%	–
CC(C)OC(=O)C(C)N[P@](=O)(OC[C@H]1O[C@@H](n2ccc(=O)[nH]c2=O)[C@](C)(F)[C@@H]1O)Oc1ccccc1 (single isomer, unassigned) [SOFOSBUVIR]	–	–	EC90 (Hepatitis C virus [1]): > 50000 nM
COC(=O)C(C)(C)NP(=O)(OC[C@H]1O[C@@H](n2ccc(=O)[nH]c2=O)[C@](C)(F)[C@@H]1O)Oc1ccc(F)cc1 (stereo partly drawn)	2200 nM	0%	–
C[C@H](NP(=O)(OC[C@H]1O[C@@H](n2ccc(=O)[nH]c2=O)[C@](C)(F)[C@@H]1O)Oc1ccccc1)C(=O)OCc1ccc(F)cc1 (stereo partly drawn)	240 nM	0%	–
C[C@H](NP(=O)(OC[C@H]1O[C@@H](n2ccc(=O)[nH]c2=O)[C@](C)(F)[C@@H]1O)Oc1ccccc1)C(=O)OCc1ccccc1 (stereo partly drawn)	130 nM	74.3%	–
C[C@H](NP(=O)(OC[C@H]1O[C@@H](n2ccc(=O)[nH]c2=O)[C@](C)(F)[C@@H]1O)Oc1ccc(Cl)cc1)C(=O)OC1CCCCC1 (stereo partly drawn)	54 nM	66.9%	–
CCCCOC(=O)[C@H](C)NP(=O)(OC[C@H]1O[C@@H](n2ccc(=O)[nH]c2=O)[C@](C)(F)[C@@H]1O)Oc1ccccc1 (stereo partly drawn)	90 nM	79.6%	–
CC(C)OC(=O)[C@H](C)NP(=O)(OC[C@H]1O[C@@H](n2ccc(=O)[nH]c2=O)[C@](C)(F)[C@@H]1O)Oc1ccc(Br)cc1 (stereo partly drawn)	570 nM	0%	–
COC(=O)[C@H](C)NP(=O)(OC[C@H]1O[C@@H](n2ccc(=O)[nH]c2=O)[C@](C)(F)[C@@H]1O)Oc1ccc(Cl)cc1Cl (stereo partly drawn)	690 nM	10.9%	–
CCCCCOC(=O)[C@H](C)NP(=O)(OC[C@H]1O[C@@H](n2ccc(=O)[nH]c2=O)[C@](C)(F)[C@@H]1O)Oc1ccccc1 (stereo partly drawn)	> 50000 nM	92%	–
COC(=O)CNP(=O)(OC[C@H]1O[C@@H](n2ccc(=O)[nH]c2=O)[C@](C)(F)[C@@H]1O)Oc1ccccc1 (stereo partly drawn)	22100 nM	0%	–

From ChEMBL document CHEMBL1255219, “Discovery of a β-d-2'-deoxy-2'-α-fluoro-2'-β-C-methyluridine nucleotide prodrug (PSI-7977) for the treatment of hepatitis C virus” (J Med Chem, 2010)
